Experimental data reported in ChEMBL document CHEMBL4000240, “Escape from adamantane: Scaffold optimization of novel P2X7 antagonists featuring complex polycycles” (Bioorg Med Chem Lett, 2017).

How the values were obtained:
[1] = biological target: T1, P2X purinoceptor 7 (Homo sapiens) (UniProt Q99572); experiment: Antagonist activity at human P2X7 receptor expressed in HEK293 cells assessed as inhibition of BzATP-induced ethidium bromide uptake at 10 uM after 2 hrs by fluorescence assay relative to control; format: cell-based
T1 sequence (whole entry): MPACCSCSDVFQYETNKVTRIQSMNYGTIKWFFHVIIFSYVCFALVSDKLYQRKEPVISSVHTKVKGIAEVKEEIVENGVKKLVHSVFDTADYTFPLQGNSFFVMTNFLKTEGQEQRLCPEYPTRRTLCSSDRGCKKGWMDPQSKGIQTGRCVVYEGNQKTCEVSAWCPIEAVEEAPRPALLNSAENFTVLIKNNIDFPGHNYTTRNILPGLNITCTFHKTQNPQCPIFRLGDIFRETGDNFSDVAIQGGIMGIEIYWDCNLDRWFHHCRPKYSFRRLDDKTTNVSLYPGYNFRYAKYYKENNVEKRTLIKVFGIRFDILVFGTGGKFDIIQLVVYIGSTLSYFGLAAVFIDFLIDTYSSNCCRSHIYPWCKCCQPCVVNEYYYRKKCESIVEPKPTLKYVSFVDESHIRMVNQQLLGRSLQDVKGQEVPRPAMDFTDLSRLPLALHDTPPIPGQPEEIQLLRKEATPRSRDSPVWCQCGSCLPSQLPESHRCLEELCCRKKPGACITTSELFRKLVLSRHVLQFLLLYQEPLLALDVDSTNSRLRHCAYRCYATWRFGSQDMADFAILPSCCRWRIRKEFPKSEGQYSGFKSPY
Outline: (§1)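 HEK293 cells stably carrying hP2X7 (pcDNA3.1 plasmid, Lipofectamine transfection) grown in DMEM/10% FBS, 2 mM glutamine, antibiotics, 37 °C, 5% CO2. Cells at 2.5 x 10^6/mL in pH 7.4 HEPES buffer with sucrose or NaCl, given compound plus BzATP, 2 h at 37 °C. Ethidium read at ex 530/em 590 nm as % of BzATP-only uptake. IC50 by nonlinear regression, 3-6 experiments.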

P2X purinoceptor 7 = biological target: T2, P2X purinoceptor 7 (Homo sapiens, UniProt Q99572); experiment: Antagonist activity at human P2X7 receptor expressed in HEK293 cells assessed as inhibition of BzATP-induced ethidium bromide uptake after 2 hrs by fluorescence assay; format: cell-based; outline: as §1
T2 sequence (Q99572 whole entry): T1 sequence (whole entry)

| SMILES | inhibition [1] [%] | IC50 (P2X purinoceptor 7) [nM] |
| --- | --- | --- |
| O=C1C2C3C=CC(C4CC34)C2C(=O)N1Nc1ccccc1Cl (configuration not stated) | < 20 |  |
| O=C(NNc1ccc(C(F)(F)F)cc1)C12C3C=CC4C3C3C(C=CC31)C42 | < 20 |  |
| O=C(NNc1ccc(C(F)(F)F)cc1)C12C3CCC4C3C3C(CCC31)C42 | < 20 |  |
| O=C1C2C3C=CC(C4CC34)C2C(=O)N1Nc1ccccc1 (configuration not stated) | < 20 |  |
| O=C(NNc1ccccc1Cl)C12C3CCC4C3C3C(CCC31)C42 |  | 933 |
| O=C(NNc1ccc(C(F)(F)F)cc1Cl)C12C3C=CC4C3C3C(C=CC31)C42 |  | 1560 |
| O=C1C2C3C=CC(C4CC34)C2C(=O)N1Nc1ccccc1F (configuration not stated) | < 20 |  |
| O=C(NNc1ccccc1C(F)(F)F)C12C3C=CC4C3C3C(C=CC31)C42 |  | 132 |
| CN([C@@H](Cc1ccc(OS(=O)(=O)c2cccc3cnccc23)cc1)C(=O)N1CCN(c2ccccc2)CC1)S(=O)(=O)c1cccc2cnccc12 |  | 96 |
| O=C(NNc1ccccc1C(F)(F)F)C12C3CCC4C3C3C(CCC31)C42 |  | 366 |
| O=C(NNc1ccccc1Cl)C12C3C=CC4C3C3C(C=CC31)C42 |  | 96 |
| CC12CC3CC1(C)CC3(C(=O)NNc1ccccc1Cl)C2 |  | 18 |
